Source: ChEMBL document CHEMBL1821687, “Discovery, synthesis, and biological evaluation of novel SMN protein modulators” (J Med Chem, 2011)

Assays:
Plasma [1] = experiment: AUClast in plasma of Swiss albino mouse at 30 mg/kg, po; format: ADME, organism-based; set-up: time 0 - last, dose 30 mg/kg, route oral; conditions: in vivo
In short: (§1)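 Male Swiss Albino mice received a single 30 mg/kg oral gavage dose. Compound levels were measured in plasma and brain over time, and PK parameters were derived from the concentration–time data.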

[2] = Plasma concentration in Swiss albino mouse at 30 mg/kg, po after 24 hrs; format: ADME, organism-based; set-up: dose 30 mg/kg, route oral; in short: as §1
Brain [3] = experiment: Drug level in Swiss albino mouse brain at 30 mg/kg, po after 0.25 hr; format: ADME, organism-based; set-up: dose 30 mg/kg, route oral; conditions: in vivo; in short: as §1
Plasma [4] = experiment: Free plasma concentration in Swiss albino mouse at 30 mg/kg, po after 12 hrs; format: ADME, organism-based; set-up: dose 30 mg/kg, route oral; conditions: in vivo
Brain [5] = experiment: Drug level in Swiss albino mouse brain at 30 mg/kg, po after 1 hr; format: ADME, organism-based; set-up: dose 30 mg/kg, route oral; conditions: in vivo; in short: as §1
Brain [6] = experiment: AUClast in brain of Swiss albino mouse at 30 mg/kg, po; format: ADME, organism-based; set-up: time 0 - last, dose 30 mg/kg, route oral; conditions: in vivo; in short: as §1
Brain [7] = experiment: Drug level in Swiss albino mouse brain at 30 mg/kg, po after 4 hrs; format: ADME, organism-based; set-up: dose 30 mg/kg, route oral; conditions: in vivo; in short: as §1
[8] = target: Survival motor neuron protein (Homo sapiens) (UniProt Q16637); experiment: Activation of SMN expressed in HEK293 cells assessed as concentration required to reach 50% of maximum luciferase signal by SMN2-promotor driven luciferase reporter gene assay; format: cell-based
Survival motor neuron protein (Homo sapiens), sequence (Q16637 whole entry): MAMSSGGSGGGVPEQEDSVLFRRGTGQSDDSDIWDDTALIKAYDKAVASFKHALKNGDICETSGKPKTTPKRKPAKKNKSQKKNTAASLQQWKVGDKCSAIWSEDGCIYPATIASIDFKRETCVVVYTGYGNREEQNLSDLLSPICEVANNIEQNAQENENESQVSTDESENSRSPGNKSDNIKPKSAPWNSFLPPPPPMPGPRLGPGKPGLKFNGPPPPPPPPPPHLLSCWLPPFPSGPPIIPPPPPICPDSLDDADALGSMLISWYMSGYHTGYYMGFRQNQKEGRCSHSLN
In short: (§2)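 HEK-293 cells stably carrying the SMN2 reporter construct, kept in DMEM with 10% FCS, glutamax, pyruvate, pen/strep and 200 µg/mL hygromycin, and assayed without hygromycin. 2,000 cells/well were plated and adhered overnight at 37 °C, 5% CO2. Compounds were added as a 7-point titration, 50 µM to 25 nM final, in 0.46% DMSO, for 30–36 h. OneGlo luminescence was normalized to 4.5 mM sodium butyrate (100%) and DMSO (0%).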

Brain [9] = experiment: Drug level in Swiss albino mouse brain at 30 mg/kg, po after 12 hrs; format: ADME, organism-based; set-up: dose 30 mg/kg, route oral; conditions: in vivo; in short: as §1
[10] = Plasma concentration in Swiss albino mouse at 30 mg/kg, po after 4 hrs; format: ADME, organism-based; set-up: dose 30 mg/kg, route oral; in short: as §1
Brain [11] = experiment: AUC (infinity) in brain of Swiss albino mouse at 30 mg/kg, po; format: ADME, organism-based; set-up: time infinity, dose 30 mg/kg, route oral; conditions: in vivo; in short: as §1
Plasma [12] = experiment: Free plasma concentration in Swiss albino mouse at 30 mg/kg, po after 24 hrs; format: ADME, organism-based; set-up: dose 30 mg/kg, route oral; conditions: in vivo
[13] = Plasma concentration in Swiss albino mouse at 30 mg/kg, po after 12 hrs; format: ADME, organism-based; set-up: dose 30 mg/kg, route oral; in short: as §1
Brain [14] = experiment: Drug level in Swiss albino mouse brain at 30 mg/kg, po after 24 hrs; format: ADME, organism-based; set-up: dose 30 mg/kg, route oral; conditions: in vivo; in short: as §1
Plasma [15] = experiment: Half-life in plasma of Swiss albino mouse at 30 mg/kg, po; format: ADME, organism-based; set-up: dose 30 mg/kg, route oral; conditions: in vivo; in short: as §1
Liver = experiment: Half-life in mouse liver microsome at 1 uM; format: ADME; conditions: microsomes
Brain [16] = experiment: Tmax in brain of Swiss albino mouse at 30 mg/kg, po; format: ADME, organism-based; set-up: dose 30 mg/kg, route oral; conditions: in vivo; in short: as §1
Plasma [17] = experiment: Free plasma concentration in Swiss albino mouse at 30 mg/kg, po after 4 hrs; format: ADME, organism-based; set-up: dose 30 mg/kg, route oral; conditions: in vivo
Plasma [18] = experiment: Free plasma concentration in Swiss albino mouse at 30 mg/kg, po after 0.083 hr; format: ADME, organism-based; set-up: dose 30 mg/kg, route oral; conditions: in vivo
Caco-2 [19] = experiment: Apparent permeability from apical side to basolateral side of human Caco2 cells at 10 uM; format: ADME, cell-based; conditions: caco-2, 10 µM
Plasma [20] = experiment: Free plasma concentration in Swiss albino mouse at 30 mg/kg, po after 0.25 hr; format: ADME, organism-based; set-up: dose 30 mg/kg, route oral; conditions: in vivo
Brain [21] = experiment: Drug level in Swiss albino mouse brain at 30 mg/kg, po after 0.083 hr; format: ADME, organism-based; set-up: dose 30 mg/kg, route oral; conditions: in vivo
[22] = Plasma protein binding in Swiss albino mouse at 30 mg/kg, po; format: ADME, organism-based; set-up: dose 30 mg/kg, route oral; conditions: read-out: PPB (converted)
Brain [23] = experiment: Drug level in Swiss albino mouse brain at 30 mg/kg, po after 2 hrs; format: ADME, organism-based; set-up: dose 30 mg/kg, route oral; conditions: in vivo; in short: as §1
[24] = Ratio of AUC in brain to AUC in plasma in Swiss albino mouse at 30 mg/kg, po; format: ADME, organism-based; set-up: dose 30 mg/kg, route oral; conditions: brain and plasma
In short: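 Single oral gavage dose of 30 mg/kg given to male Swiss Albino mice; compound concentrations measured in both plasma and brain, from which brain and plasma exposure parameters were derived; animals observed for behavioural disturbance throughout the study.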

Plasma [25] = experiment: Tmax in plasma of Swiss albino mouse at 30 mg/kg, po; format: ADME, organism-based; set-up: dose 30 mg/kg, route oral; conditions: in vivo; in short: as §1
[26] = Plasma concentration in Swiss albino mouse at 30 mg/kg, po after 0.5 hrs; format: ADME, organism-based; set-up: dose 30 mg/kg, route oral; in short: as §1
Brain [27] = experiment: Drug level in Swiss albino mouse brain at 30 mg/kg, po after 0.5 hr; format: ADME, organism-based; set-up: dose 30 mg/kg, route oral; conditions: in vivo; in short: as §1
[28] = Plasma concentration in Swiss albino mouse at 30 mg/kg, po after 1 hr; format: ADME, organism-based; set-up: dose 30 mg/kg, route oral; in short: as §1
[29] = Plasma concentration in Swiss albino mouse at 30 mg/kg, po after 0.083 hrs; format: ADME, organism-based; set-up: dose 30 mg/kg, route oral
[30] = Plasma concentration in Swiss albino mouse at 30 mg/kg, po after 2 hrs; format: ADME, organism-based; set-up: dose 30 mg/kg, route oral; in short: as §1
[31] = target: T1, Luciferin 4-monooxygenase (Luciola lateralis, UniProt Q01158); experiment: Inhibition of fire fly luciferase; set-up: species or system Aquatica lateralis; conditions: read-out: IC50
T1 sequence (Q01158 whole entry): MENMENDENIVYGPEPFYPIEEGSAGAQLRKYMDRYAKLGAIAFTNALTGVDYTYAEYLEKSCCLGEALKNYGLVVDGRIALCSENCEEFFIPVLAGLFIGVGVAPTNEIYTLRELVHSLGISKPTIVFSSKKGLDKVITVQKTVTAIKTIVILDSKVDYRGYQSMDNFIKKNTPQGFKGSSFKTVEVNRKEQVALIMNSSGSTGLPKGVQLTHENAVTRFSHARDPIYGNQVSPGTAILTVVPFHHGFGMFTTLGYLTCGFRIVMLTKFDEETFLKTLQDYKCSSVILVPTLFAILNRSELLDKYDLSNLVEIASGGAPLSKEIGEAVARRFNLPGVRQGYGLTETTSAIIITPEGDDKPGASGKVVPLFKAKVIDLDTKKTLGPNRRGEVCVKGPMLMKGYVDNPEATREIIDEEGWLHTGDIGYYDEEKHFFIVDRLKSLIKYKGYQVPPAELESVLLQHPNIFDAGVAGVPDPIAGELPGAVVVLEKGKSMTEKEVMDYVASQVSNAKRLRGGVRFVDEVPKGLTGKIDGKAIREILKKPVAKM

Plasma [32] = experiment: AUC (infinity) in plasma of Swiss albino mouse at 30 mg/kg, po; format: ADME, organism-based; set-up: dose 30 mg/kg, route oral, time infinity; conditions: in vivo; in short: as §1
Plasma [33] = experiment: Free plasma concentration in Swiss albino mouse at 30 mg/kg, po after 0.5 hr; format: ADME, organism-based; set-up: dose 30 mg/kg, route oral; conditions: in vivo
Plasma [34] = experiment: Free plasma concentration in Swiss albino mouse at 30 mg/kg, po after 1 hr; format: ADME, organism-based; set-up: dose 30 mg/kg, route oral; conditions: in vivo
Brain [35] = experiment: Drug level in Swiss albino mouse brain at 30 mg/kg, po after 8 hrs; format: ADME, organism-based; set-up: dose 30 mg/kg, route oral; conditions: in vivo; in short: as §1
[36] = target: Survival motor neuron protein (Homo sapiens) (UniProt Q16637); experiment: Activation of SMN in human fibroblast cells obtained from type 1 SMA patients assessed as protein punctuate bodies per 100 nuclei at 37 to 1000 nM relative to control; format: cell-based
[37] = Plasma concentration in Swiss albino mouse at 30 mg/kg, po after 0.25 hrs; format: ADME, organism-based; set-up: dose 30 mg/kg, route oral; in short: as §1
Caco-2 [38] = experiment: Apparent permeability from basolateral side to apical side of human Caco2 cells at 10 uM; format: ADME, cell-based; conditions: caco-2, 10 µM
[39] = Plasma concentration in Swiss albino mouse at 30 mg/kg, po after 8 hrs; format: ADME, organism-based; set-up: dose 30 mg/kg, route oral; in short: as §1
[40] = target: Survival motor neuron protein (Homo sapiens) (UniProt Q16637); experiment: Activation of SMN expressed in HEK293 cells assessed as rate of induction by SMN2-promotor driven luciferase reporter gene assay relative to basal level; format: cell-based; set-up: concentration or dose not given beside the values; in short: as §2
Plasma [41] = experiment: Free plasma concentration in Swiss albino mouse at 30 mg/kg, po after 2 hrs; format: ADME, organism-based; set-up: dose 30 mg/kg, route oral; conditions: in vivo
Brain [42] = experiment: Cmax in brain of Swiss albino mouse at 30 mg/kg, po; format: ADME, organism-based; set-up: dose 30 mg/kg, route oral; conditions: in vivo; in short: as §1
Plasma [43] = experiment: Cmax in plasma of Swiss albino mouse at 30 mg/kg, po; format: ADME, organism-based; set-up: dose 30 mg/kg, route oral; conditions: in vivo; in short: as §1
Plasma [44] = experiment: Free plasma concentration in Swiss albino mouse at 30 mg/kg, po after 8 hrs; format: ADME, organism-based; set-up: dose 30 mg/kg, route oral; conditions: in vivo
Brain [45] = experiment: Half-life in brain of Swiss albino mouse at 30 mg/kg, po; format: ADME, organism-based; set-up: dose 30 mg/kg, route oral; conditions: in vivo; in short: as §1

SMILES: O=C(O)C1CCN(c2ncc(-c3ccc4c(c3)OCCCO4)s2)CC1
- AUClast (Plasma [1]): 77768 ng·h/mL
- concentration at 24 h [2]: 4.36 µM
- Drug uptake (Brain [3]): 1.23 µmol/kg
- Cp(f) (Plasma [4]): 0.23 µM
- Drug uptake (Brain [5]): 0.59 µmol/kg
- AUClast (Brain [6]): 2167 ng·h/mL
- Drug uptake (Brain [7]): 0.36 µmol/kg
- Activity [8]: 0.012 µM
- Drug uptake (Brain [9]): 0.13 µmol/kg
- concentration at 4 h [10]: 10.8 µM
- AUC (Brain [11]): 3115 ng·h/mL
- Cp(f) (Plasma [12]): 0.22 µM
- concentration at 12 h [13]: 4.57 µM
- Drug uptake (Brain [14]): 0.13 µmol/kg
- t1/2 (Plasma [15]): 11.18 h
- t1/2 (Liver): > 1 h
- Tmax (Brain [16]): 0.25 h
- Cp(f) (Plasma [17]): 0.55 µM
- Cp(f) (Plasma [18]): 2.26 µM
- Papp (Caco-2 [19]): 33.8 ×10⁻⁶ cm/s
- Cp(f) (Plasma [20]): 2.13 µM
- Drug uptake (Brain [21]): 0.48 µmol/kg
- fraction unbound [22]: 0.051
- Drug uptake (Brain [23]): 0.43 µmol/kg
- Kp [24]: 0.028
- Tmax (Plasma [25]): 4.98 min
- concentration at 0.5 h [26]: 41.1 µM
- Drug uptake (Brain [27]): 1.14 µmol/kg
- concentration at 1 h [28]: 21 µM
- concentration at 0.083 h [29]: 44.4 µM
- concentration at 2 h [30]: 16.6 µM
- IC50 [31]: 5 nM
- AUC (Plasma [32]): 103094 ng·h/mL
- Cp(f) (Plasma [33]): 2.1 µM
- Cp(f) (Plasma [34]): 1.07 µM
- Drug uptake (Brain [35]): 0.32 µmol/kg
- Activity [36]: 80%
- concentration at 0.25 h [37]: 41.7 µM
- Papp (Caco-2 [38]): 44.1 ×10⁻⁶ cm/s
- concentration at 8 h [39]: 12.6 µM
- Activity [40]: 325%
- Cp(f) (Plasma [41]): 0.85 µM
- Cmax (Brain [42]): 1.23 µmol/kg
- Cmax (Plasma [43]): 44.4 µM
- Cp(f) (Plasma [44]): 0.64 µM
- t1/2 (Brain [45]): 13.69 h
